Screening data (PubChem BioAssay)
Only some compounds are listed: those with a hit (about 2.3% of all), similar ones and a draw of the others.
TRPC6 activator = activators of mouse TRPC6 channel; Q61143; HEK293-TRPC6 membrane potential dye fluorescence; hits give high values; B-score at 10 µM; 310,000 compounds, 0.13% hits;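 active means B-score of the integrated fluorescence ratio above library mean plus 3 SD, and starting fluorescence ratio within library mean plus 5 SD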;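 further: higher score means more depolarization so channel activation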
TRPC6 inhibitor = inhibitors of mouse TRPC6 channel | Q61143 | HEK293-TRPC6, membrane potential dye, ACh-evoked depolarization; hits give low values | B-score at 10 µM | 310,000 compounds, 1.1% hits | AID 2553;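 active means B-score under library mean minus 3 SD, initial fluorescence not abnormally high, positive integrated signal ratio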;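 further: B-score derived from integrated fluorescence ratio over the kinetic read; more negative B-score means stronger inhibition of depolarization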
TRPC4 block = TRPC4 (mouse) channel inhibition. Q9QUQ5. HEK293 TRPC4beta/mu-opioid, DAMGO-evoked Fluo4 calcium flux; hits give low values. B-score at 10 µM. 300,000 compounds, 0.39% hits. AID 2247;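 active means B-score over 3 SD under the library average, no early fluorescence shift, positive overall ratio signal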
Target sequence (Q9QUQ5 whole entry, looked up): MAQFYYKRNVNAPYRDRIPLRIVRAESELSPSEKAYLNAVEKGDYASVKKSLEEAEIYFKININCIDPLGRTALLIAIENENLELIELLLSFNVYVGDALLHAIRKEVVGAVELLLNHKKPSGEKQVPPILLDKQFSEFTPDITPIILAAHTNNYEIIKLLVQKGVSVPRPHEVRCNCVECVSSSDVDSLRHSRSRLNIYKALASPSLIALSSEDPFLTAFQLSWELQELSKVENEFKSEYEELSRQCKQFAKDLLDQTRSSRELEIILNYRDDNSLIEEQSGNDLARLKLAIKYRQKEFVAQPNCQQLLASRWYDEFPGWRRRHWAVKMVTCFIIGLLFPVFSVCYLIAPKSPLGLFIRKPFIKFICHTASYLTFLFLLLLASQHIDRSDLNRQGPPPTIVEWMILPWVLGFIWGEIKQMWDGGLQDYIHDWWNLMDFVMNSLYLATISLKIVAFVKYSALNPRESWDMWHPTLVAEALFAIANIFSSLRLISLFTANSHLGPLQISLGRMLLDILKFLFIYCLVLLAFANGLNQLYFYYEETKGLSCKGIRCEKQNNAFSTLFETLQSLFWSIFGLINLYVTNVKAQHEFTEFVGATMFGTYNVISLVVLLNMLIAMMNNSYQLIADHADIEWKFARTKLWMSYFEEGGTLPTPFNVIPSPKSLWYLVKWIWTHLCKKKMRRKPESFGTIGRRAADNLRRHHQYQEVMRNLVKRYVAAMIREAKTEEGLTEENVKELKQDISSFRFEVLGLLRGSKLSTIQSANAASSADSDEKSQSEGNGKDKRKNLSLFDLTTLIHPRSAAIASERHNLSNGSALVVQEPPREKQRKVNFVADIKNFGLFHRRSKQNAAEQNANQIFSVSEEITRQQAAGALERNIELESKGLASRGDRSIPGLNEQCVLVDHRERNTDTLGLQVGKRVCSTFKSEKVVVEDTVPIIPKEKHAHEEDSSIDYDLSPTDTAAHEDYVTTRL
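material = TRPC4beta/mu-opioid receptor HEK293 cell line | probe or stimulus = sequential submaximal and maximal DAMGO stimulation | compound dosing = one concentration per compound | measured by = Fluo4 Ca2+ flux fluorescence | evaluation = integrated fluorescence ratio relative to baseline, converted to per-well B score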
Yeast superoxide = caloric restriction mimetics inhibiting age-related superoxide in yeast | AID 2690 | S. cerevisiae aged cells, superoxide DHE fluorescence; hits give low values | 330,000 compounds, 0.18% hits | superoxide response (% of plate mean), % at 10 µM;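 active means superoxide response under a set limit, about three screen SD below normal, cut at about 65% in these data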;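 further: yeast aged for seven days with compound at 30 °C before DHE staining; 100% = average MFI of all compound-treated wells on the plate with controls excluded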
TRPC4 PAM = allosterically enhances the mouse TRPC4 cation channel. B-score at 10 µM. AID 2227. 310,000 compounds, 0.42% hits. HEK293 TRPC4beta/mu-opioid, DAMGO EC20, Fluo-4 Ca2+ flux; hits give high values. Q9QUQ5;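 active means B-score of calcium response area above 5 SD of library B-scores, with initial fluorescence ratio within 5 SD of library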;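 further: B-score of integrated fluorescence ratio over time as area under calcium response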
TRPC4 act = TRPC4 (mouse) channel activation; HEK293 TRPC4beta/mu-opioid, Fluo4 calcium fluorescence; hits give high values; B-score at 10 µM; 310,000 compounds, 0.49% hits;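 active means B-score above 5 SD of library B-scores, and initial fluorescence ratio not above library mean plus 5 SD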;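 further: positive B-score marks a calcium rise read as TRPC4 activation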
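Incubation: 45 min room-temperature Fluo4 loading, 110 s read / System: HEK293 cells stably co-expressing mouse TRPC4beta and mu-opioid receptor / Signal: Fluo4 fluorescence, kinetic / Control set: buffer (low) and maximal DAMGO (high) / Measure: integrated baseline-normalised fluorescence ratio, converted to per-well B score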
* = called active by the depositor; i = inactive; . = no result given.

SMILES	TRPC6 activator	TRPC6 inhibitor	TRPC4 block	Yeast superoxide	TRPC4 PAM	TRPC4 act
C=CC1C(N2CCOCC2)C(C)(C)S1(=O)=O (centres undefined)	i	i	i	92.5	i	i
Cc1ccsc1C(=O)Nc1nccs1	i	i	i	85.7	i	i
O=C(COc1ccc(Cl)cc1[N+](=O)[O-])NC1CCCCC1	i	i	i	107.7	85*	i
Cc1csc(CN(C)C(=O)CC2C(=O)NCCN2Cc2ccc(Cl)c(F)c2)n1 (centres undefined)	i	i	i	109.5	12*	i
CCN(C(=O)COc1ncnc2ccccc12)C1CCCCC1	.	.	.	106.5	.	.
OCCN1CCN(Cc2cc(Br)cc(Br)c2O)CC1	i	i	i	103.8	i	176*
Cc1ccc(SCCN2CCN(C)CC2)cc1	i	i	i	104.5	i	i
CC(C)c1nnc(SCC(=O)N2CCOCC2)n1C	i	i	i	101.5	i	i
CC1OC(OC2C(OC3C(O[C@H]4CC[C@]5(C)C6C=C[C@]78OC[C@@]9(CC[C@@H](C)[C@H](C)C97)[C@H](O)C[C@@]8(C)[C@]6(C)CC[C@H]5C4(C)C)OC(C)C(O)C3O)OC(CO)C(O)C2O)C(O)C(O)C1O (some centres undefined)	i	-5.07*	i	.	17*	376*
CCC1=C(OC(=O)N(CC)CC)N2C(=O)OC(=NCCOC)[C@]2(Cc2ccccc2)[C@H]2C1=CC[C@H]1C(=O)N(CC(=O)OC)C(=O)[C@H]12	i	i	i	105.8	i	i
COc1ccc(CCNC(=O)CSC(=O)c2ccccc2)cc1OC	i	i	i	99.8	i	i
Cc1cccc(OCCCCCn2ccnc2)c1C	i	i	i	92.3	i	69*
COc1cccc(C2=NCCc3cc4c(cc32)OCO4)c1OC	i	i	i	108.0	i	i
CCOc1ccc(NS(=O)(=O)c2ccc(C(=O)NCc3ccccn3)cc2)cc1	i	i	i	98.2	i	44*
COc1cc(/C=C2/C(=O)NN(c3cccc(C)c3)C2=O)ccc1OC(=O)c1ccco1	i	i	i	95.6	22*	i
COc1ccc(N2CCN(C3CCCN(C(=O)CN4CCOC4=O)C3)CC2)cc1 (centres undefined)	i	i	i	114.8	i	i
COC(=O)c1sccc1NC(=O)c1ccccc1C(=O)O	i	i	i	97.8	i	i
CC(=O)c1ccc(S(=O)(=O)NCc2ccc(C(=O)NCC(c3ccccc3)N(C)C)cc2)cc1 (centres undefined)	i	i	i	105.1	i	177*
c1ccc2[nH]c(NCCCN3CCOCC3)nc2c1	i	i	i	103.2	i	i
Cc1ccccc1OCC(=O)NS(=O)(=O)c1ccc(Cl)cc1	i	i	i	106.3	i	i
Cc1sc2ncnc(N(C)Cc3cccs3)c2c1C	i	i	i	94.6	i	i
COc1ccc(CNc2ccc3c(c2)nc(C)n3C)cc1	.	.	.	94.1	.	.
Cc1c(N)c(C(C)(C)C)cc(C(C)(C)C)c1[N+](=O)[O-]	i	i	-6*	104.2	i	i
COc1cc(OC)c(OC)cc1CN(C)CCc1ccccn1	i	i	i	97.0	i	64*
CCc1nnc(NC(=O)CN2CCC(O)(c3ccccc3OC)CC2)s1	i	i	i	109.4	i	i
CCc1cc(Cl)c(OC)c(C(=O)NC[C@@H]2CCCN2CC)c1O	i	i	i	103.4	i	70*
